Results as given in ChEMBL document CHEMBL2169868, “Flavone-based novel antidiabetic and antidyslipidemic agents” (J Med Chem, 2012).
Activity calls are given as the source filed them. No cut-off for these calls is given here.

Key:
[1] = Volume of distribution in Sprague-Dawley rat at 10 mg/kg, iv by LC-MS/MS method; format: ADME, organism-based; parameters: dose 10 mg/kg, route intravenous; settings: in vivo
Outline: (§1)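 Male Sprague−Dawley rats, 225 ± 25 g. Single tail-vein dose of 10 mg/kg in DMF/PG/water (5:4:1), 0.2 μ filtered. Blood drawn from 0.08 to 48 h. Plasma spun at 2000g for 10 min at 4 °C and kept at −60 °C. LC-MS/MS with linear range 0.78−400 ng/mL; noncompartmental parameters.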

Rattus norvegicus [2] = assay: Volume of distribution in Sprague-Dawley rat at 40 mg/kg, po by LC-MS/MS method; format: ADME, organism-based; parameters: dose 40 mg/kg, route oral; settings: in vivo
Outline: (§2)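 Male Sprague−Dawley rats fasted 10−12 h, then given a single 40 mg/kg oral gavage as an aqueous 0.5% methyl cellulose suspension. Blood drawn from 0.25 to 120 h. Plasma spun at 2000g for 10 min at 4 °C and stored at −60 °C. LC-MS/MS, linear range 0.78−400 ng/mL.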

[3] = Mean residence time in Sprague-Dawley rat at 10 mg/kg, iv by LC-MS/MS method; format: ADME, organism-based; parameters: dose 10 mg/kg, route intravenous; settings: in vivo; outline: as §1
[4] = Mean residence time in Sprague-Dawley rat at 40 mg/kg, po by LC-MS/MS method; format: ADME, organism-based; parameters: dose 40 mg/kg, route oral; settings: in vivo; outline: as §2
[5] = Plasma clearance in Sprague-Dawley rat at 10 mg/kg, iv by LC-MS/MS method; format: ADME, organism-based; parameters: dose 10 mg/kg, route intravenous; outline: as §1
[6] = Plasma clearance in Sprague-Dawley rat at 40 mg/kg, po by LC-MS/MS method; format: ADME, organism-based; parameters: dose 40 mg/kg, route oral; outline: as §2
[7] = Tmax in Sprague-Dawley rat at 40 mg/kg, po by LC-MS/MS method; format: ADME, organism-based; parameters: dose 40 mg/kg, route oral; settings: in vivo; outline: as §2
[8] = Cmax in Sprague-Dawley rat at 10 mg/kg, iv by LC-MS/MS method; format: ADME, organism-based; parameters: dose 10 mg/kg, route intravenous; settings: in vivo; outline: as §1
[9] = Cmax in Sprague-Dawley rat at 40 mg/kg, po by LC-MS/MS method; format: ADME, organism-based; parameters: dose 40 mg/kg, route oral; settings: in vivo; outline: as §2
Syrian golden hamster [10] = assay: Antidyslipidemic activity in high fructose and high-fat diet fed dyslipidemic Syrian golden hamster model assessed as reduction in body weight at 25 mg/kg/day for 7 days; format: functional, Mesocricetus auratus; parameters: scale not given: the % may be the effect or the level left
Outline: (§3)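 Syrian golden hamsters fed high-fructose high-fat diet; oral dosing in 1% gum acacia at 10, 30, 100 mg/kg (or 25 mg/kg) for 7 days, sham control given vehicle; plasma TG, cholesterol, LDL-C, HDL-C, glycerol and NEFA (kits), lipoprotein lipase activity and body weight; % change versus HFD control, six hamsters per group.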

Syrian golden hamster [11] = assay: Antidyslipidemic activity in high fructose and high-fat diet fed dyslipidemic Syrian golden hamster model assessed as increase in HDL-cholesterol level at 25 mg/kg/day for 7 days; format: functional, Mesocricetus auratus
Syrian golden hamster [12] = assay: Antidyslipidemic activity in high fructose and high-fat diet fed dyslipidemic Syrian golden hamster model assessed as reduction in LDL-cholesterol level at 25 mg/kg/day for 7 days; format: functional, Mesocricetus auratus; parameters: scale not given: the % may be the effect or the level left; outline: as §3
Syrian golden hamster [13] = assay: Antidyslipidemic activity in high fructose and high-fat diet fed dyslipidemic Syrian golden hamster model assessed as reduction in cholesterol level at 25 mg/kg/day for 7 days; format: functional, Mesocricetus auratus; parameters: scale not given: the % may be the effect or the level left
Syrian golden hamster [14] = assay: Antidyslipidemic activity in high fructose and high-fat diet fed dyslipidemic Syrian golden hamster model assessed as reduction in triglyceride level at 25 mg/kg/day for 7 days; format: functional, Mesocricetus auratus; parameters: scale not given: the % may be the effect or the level left
Outline: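 HFD-fed Syrian golden hamsters, six per group, fed a high-fructose diet. Oral dosing in 1% gum acacia for 7 days. Sham group received vehicle. Plasma TG was measured and body weight tracked. Results given as % change versus HFD control.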

Syrian golden hamster [15] = assay: Antidyslipidemic activity in high fructose and high-fat diet fed dyslipidemic Syrian golden hamster model assessed as reduction in body weight at 100 mg/kg/day for 7 days; format: functional, organism-based; settings: Mesocricetus auratus; outline: as §3
Syrian golden hamster [16] = assay: Antidyslipidemic activity in high fructose and high-fat diet fed dyslipidemic Syrian golden hamster model assessed as increase in HDL-cholesterol level at 100 mg/kg/day for 7 days; format: functional, Mesocricetus auratus
Syrian golden hamster [17] = assay: Antidyslipidemic activity in high fructose and high-fat diet fed dyslipidemic Syrian golden hamster model assessed as reduction in LDL-cholesterol level at 100 mg/kg/day for 7 days; format: functional, Mesocricetus auratus; parameters: scale not given: the % may be the effect or the level left; outline: as §3
Syrian golden hamster [18] = assay: Antidyslipidemic activity in high fructose and high-fat diet fed dyslipidemic Syrian golden hamster model assessed as reduction in cholesterol level at 100 mg/kg/day for 7 days; format: functional, Mesocricetus auratus; parameters: scale not given: the % may be the effect or the level left
Syrian golden hamster [19] = assay: Antidyslipidemic activity in high fructose and high-fat diet fed dyslipidemic Syrian golden hamster model assessed as reduction in triglyceride level at 100 mg/kg/day for 7 days; format: functional, Mesocricetus auratus; parameters: scale not given: the % may be the effect or the level left; outline: as §3
Mus musculus [20] = assay: Reduction in body weight in diabetic C57BL/KsJ db/db mouse model in hyperglycemia at 25 mg/kg, po qd for 10 days relative to untreated control; format: functional
Outline: (§4)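 db/db mice (C57BL/KsJ, 12−18 weeks, 40−50 g, glucose 200−350 mg/dL), housed at 23 ± 2.0 °C on a 12 h light cycle. Oral dosing daily for 10 days. Blood glucose checked each morning through day 9. Body weight recorded daily from day 1 to day 10. Mean % change versus vehicle, 5 mice per group; Student t test.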

Mus musculus [21] = assay: Antihyperglycemic activity in diabetic C57BL/KsJ db/db mouse model assessed as reduction in plasma insulin level in hyperglycemia at 25 mg/kg, po qd for 10 days; format: functional; parameters: scale not given: the % may be the effect or the level left
Outline: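 db/db mice dosed orally every day for 10 days. On day 11, retro-orbital blood was drawn and plasma insulin measured. Mean % change versus vehicle-treated control, 5 mice per group; Student t test.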

Mus musculus [22] = assay: Antidyslipidemic activity in diabetic C57BL/KsJ db/db mouse model assessed as increase in plasma HDL-C/cholesterol ratio at 25 mg/kg, po qd for 10 days; format: functional
Outline: (§5)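 db/db mice (blood glucose 200−350, TG 170−250, cholesterol 170−250, HDL-C 32−40 mg/dL) dosed orally at 25 mg/kg daily for 10 days; retro-orbital blood taken on day 11 for plasma TG, cholesterol and HDL-C (and HDL-C/CHOL ratio); mean % change versus vehicle control, 5 mice per group; Student t test.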

Mus musculus [23] = assay: Antidyslipidemic activity in diabetic C57BL/KsJ db/db mouse model assessed as reduction in plasma cholesterol level at 25 mg/kg, po qd for 10 days; format: functional; parameters: scale not given: the % may be the effect or the level left; outline: as §5
Mus musculus [24] = assay: Antidyslipidemic activity in diabetic C57BL/KsJ db/db mouse model assessed as increase in plasma HDL-cholesterol level at 25 mg/kg, po qd for 10 days; format: functional; outline: as §5
Mus musculus [25] = assay: Antidyslipidemic activity in diabetic C57BL/KsJ db/db mouse model assessed as reduction in plasma triglyceride level at 25 mg/kg, po qd for 10 days; format: functional; parameters: scale not given: the % may be the effect or the level left; outline: as §5
Mus musculus [26] = assay: Antihyperglycemic activity in diabetic C57BL/KsJ db/db mouse model assessed as improvement in glucose tolerance in hyperglycemia at 25 mg/kg, po qd for 10 days; format: functional
Outline: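 Male/female C57BL/KsJ db/db mice, 12−18 weeks, 40−50 g, selected for glucose 200−350 mg/dL. Oral dosing daily for 10 days. OGTT on day 10 after an overnight fast: compound at −30 min, then 3 g/kg oral glucose at 0 min. Glucose read at 30, 60, 90 and 120 min. AUC taken versus vehicle, 5 mice per group.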

Mus musculus [27] = assay: Antihyperglycemic activity in diabetic C57BL/KsJ db/db mouse model assessed as reduction in hyperglycemia at 25 mg/kg, po qd for 10 days; format: functional; parameters: scale not given: the % may be the effect or the level left; outline: as §4
Rattus norvegicus [28] = assay: Antihyperlipidemic activity in Triton-induced dyslipidemic Wistar rat model assessed as reduction in phospholipid level at 100 mg/kg, po; format: functional; parameters: scale not given: the % may be the effect or the level left
Outline: (§6)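 Male Wistar rats, 8−10 weeks, about 160 g, fed normal pellet diet. Triton X-100 given at 400 mg/kg ip; compound given orally in 1% gum acacia. Retro-orbital blood taken 18 h after Triton and serum separated at 1500g for 10 min. TG and cholesterol measured by kit. Mean % change versus dyslipidemic control, 5 animals.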

Rattus norvegicus [29] = assay: Antihyperlipidemic activity in Triton-induced dyslipidemic Wistar rat model assessed as reduction in cholesterol level at 100 mg/kg, po; format: functional; parameters: scale not given: the % may be the effect or the level left; outline: as §6
Rattus norvegicus [30] = assay: Antihyperlipidemic activity in Triton-induced dyslipidemic Wistar rat model assessed as reduction in triglyceride level at 100 mg/kg, po; format: functional; parameters: scale not given: the % may be the effect or the level left; outline: as §6
[31] = Oral bioavailability in Sprague-Dawley rat at 40 mg/kg by LC-MS/MS method; format: ADME, organism-based; settings: in vivo; outline: as §2
[32] = Elimination half life in Sprague-Dawley rat at 10 mg/kg, iv by LC-MS/MS method; format: ADME, organism-based; parameters: dose 10 mg/kg, route intravenous; settings: in vivo, read-out: beta t1/2 (converted); outline: as §1
[33] = Elimination half life in Sprague-Dawley rat at 40 mg/kg, po by LC-MS/MS method; format: ADME, organism-based; parameters: dose 40 mg/kg, route oral; settings: in vivo, read-out: beta t1/2 (converted); outline: as §2
Rattus norvegicus [34] = assay: AUC in Sprague-Dawley rat at 10 mg/kg, iv by LC-MS/MS method; settings: in vivo
Rattus norvegicus [35] = assay: AUC in Sprague-Dawley rat at 40 mg/kg, po by LC-MS/MS method; settings: in vivo

Vd [1]: 69.4 L/kg | Vd (Rattus norvegicus [2]): 96.73 L/kg | MRT [3]: 22.8 h | MRT [4]: 43.2 h | clearance [5]: 60.8 mL/min/kg | CL/F [6]: 57 mL/min/kg | Tmax [7]: 8 h | Cmax [8]: 998 ng/mL | Cmax [9]: 60.9 ng/mL | bioavailability [31]: 29.5% | half-life [32]: 16.3 h | half-life [33]: 19.6 h | AUC (Rattus norvegicus [34]): 2717.5 ng·h/mL | AUC (Rattus norvegicus [35]): 3469.28 ng·h/mL
SMILES: CC(C)(C)NCC(O)COc1ccc2c(=O)cc(-c3cc(OCc4ccccc4)cc(OCc4ccccc4)c3)oc2c1 (racemic)
Activity (Syrian golden hamster [10]): 8.89% | Activity (Syrian golden hamster [11]): 13.3% | Activity (Syrian golden hamster [12]): 23.3% | Activity (Syrian golden hamster [13]): 15.3% | Activity (Syrian golden hamster [14]): 22.2% | Activity (Syrian golden hamster [15]): Active | Activity (Syrian golden hamster [16]): 20% | Activity (Syrian golden hamster [17]): 61.9% | Activity (Syrian golden hamster [18]): 22.9% | Activity (Syrian golden hamster [19]): 61.5% | Activity (Mus musculus [20]): inactive | Activity (Mus musculus [21]): 30.6% | Percent increase in HDL-C/cholesterol ratio vs vehicle (Mus musculus [22]): 55.7 | Activity (Mus musculus [23]): 22.3% | Activity (Mus musculus [24]): 20.9% | Activity (Mus musculus [25]): 20.1% | Activity (Mus musculus [26]): 25.9% | Activity (Mus musculus [27]): 38.3% | Activity (Rattus norvegicus [28]): 18% | Activity (Rattus norvegicus [29]): 21% | Activity (Rattus norvegicus [30]): 9%
